From ChEMBL document CHEMBL4699485, “Discovery and Development of SPR519 as a Potent, Selective, and Orally Bioavailable Inhibitor of PI3Kα and mTOR Kinases for the Treatment of Solid Tumors” (J Med Chem, 2020) come the findings set out here.

One data set deals with Cytochrome P450 2C19 (Homo sapiens, UniProt P33261). The data set is described as follows: Inhibition of CYP2C19 in human liver microsomes using isoform-specific probe substrates preincubated for 5 mins followed by NADPH addition by LC-MS/MS analysis. Type of data set: ADME. An outline of the steps: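 Human liver microsomes premixed with buffer and a CYP-specific FDA-recommended probe substrate, then spiked with inhibitor, in duplicate. After 5 min preincubation at 37 °C, reaction started with NADPH and run at 37 °C for a set time, then quenched. Metabolite formation quantified by HPLC/LC-MS/MS to derive the concentration giving 50% inhibition.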
Chain of Cytochrome P450 2C19 (P33261 whole entry, canonical isoform): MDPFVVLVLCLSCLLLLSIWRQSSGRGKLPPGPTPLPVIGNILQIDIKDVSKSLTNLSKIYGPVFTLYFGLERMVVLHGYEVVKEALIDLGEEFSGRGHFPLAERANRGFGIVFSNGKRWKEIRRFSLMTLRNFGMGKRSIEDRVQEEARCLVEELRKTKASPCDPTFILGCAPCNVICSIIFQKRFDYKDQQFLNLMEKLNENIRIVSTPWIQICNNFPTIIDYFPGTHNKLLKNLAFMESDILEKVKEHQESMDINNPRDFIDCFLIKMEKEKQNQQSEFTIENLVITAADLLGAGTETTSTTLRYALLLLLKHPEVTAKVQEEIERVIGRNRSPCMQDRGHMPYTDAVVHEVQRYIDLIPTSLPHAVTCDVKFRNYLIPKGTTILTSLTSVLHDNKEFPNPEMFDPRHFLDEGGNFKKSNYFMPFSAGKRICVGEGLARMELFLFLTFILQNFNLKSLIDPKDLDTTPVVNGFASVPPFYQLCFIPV
On the technique in general: Microsomes from liver hold many membrane-bound enzymes, among them those of drug oxidation.

Data set [1] in a line: Cmax in Swiss mouse at 10 mg/kg, po via gavage by LC-MS/MS analysis. Type of data set: ADME, organism-based. Further details: route oral, dose 10 mg/kg. The note with it: in vivo. In short, it runs like this: (§1)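 Female Swiss mice (n=3/group), fasted overnight, given single oral gavage dose in 0.5% CMC/0.5% Tween 80 (10 mL/kg) at 1, 3 or 10 mg/kg. Serial blood sampling at 0.16–8 h into heparinized tubes. Plasma extracted with acetonitrile containing verapamil internal standard and quantified by LC-MS/MS. Cmax, Tmax, AUC and t1/2 derived from the concentration–time profile.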

Data set [2] can be described thus: Metabolic stability in human liver microsomes assessed as parent compound remaining at 10 uM remaining after 120 mins in presence of NADPH by HPLC analysis. Type of data set: ADME, Microsome. To be noted: read-out: Stabilty. In short, it runs like this: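 Compound at 10 µM was incubated with 0.5 mg/mL liver microsomes and 1 mM NADPH (final). Samples were taken at 0, 15, 30, 60 and 120 min and stopped with acetonitrile, then centrifuged and the supernatant analysed by HPLC. Percent parent remaining was set relative to the 0 min peak area (100%).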

Data set [3] is described as follows: AUC in Swiss mouse at 10 mg/kg, po via gavage by LC-MS/MS analysis. The data set is classed as ADME, organism-based. Set-up: dose 10 mg/kg. To be noted: in vivo. An outline of the steps:
as §1

Data set [4] has as its system SK-OV-3. As to the kind of experiment: Antitumor activity against human SK-OV-3 cells xenografted in po dosed CD1 nude mouse assessed as reduction in tumor volume administered once daily for 27 days and measured at 3 days interval during compound dosing. Type of data set: functional, organism-based. The note with it: dose mg/kg 2.5-10, time 27.0 day. An outline of the steps:
(§2)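 Female CD1 nude mice bearing subcutaneous SK-OV-3 xenografts, randomized at average tumor size 120–130 mm³, five per group. Given oral doses of 2.5, 5 or 10 mg/kg once daily for 27 days alongside a vehicle control. Tumor volume from caliper length and width as (width² × length)/2, tracked every third day. Two-way ANOVA with Dunnett's test, n=5.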

Data set [5] in a line: Tmax in Swiss mouse at 10 mg/kg, po via gavage by LC-MS/MS analysis. The data set is classed as ADME, organism-based. To be noted: in vivo. In short, it runs like this:
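Female Swiss mice (n=3/group) were fasted overnight, then gavaged with compound in 0.5% CMC/0.5% Tween 80 at 10 mL/kg. Serial blood samples at 0.16, 0.5, 1, 2, 4, 6 and 8 h were taken into heparinized tubes and spun to plasma. Plasma was extracted with acetonitrile containing verapamil (400 ng/mL) and quantified by LC-MS/MS against plasma calibration curves. Tmax was derived from the concentration–time profile.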

Data set [6] is described as follows: Toxicity in Swiss mouse assessed as discoloration of lung at 30 mg/kg, po administered twice daily via gavage for 5 days and measured post last dose. The data set is classed as organism-based. To be noted: in vivo, 120 h, time 5 day. An outline of the steps:
(§3)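 Female Swiss mice (3 treated, 2 controls) were gavaged twice daily for 5 days, with compound in 0.5% CMC and Tween 80. After the last dosing the animals were sacrificed. Liver, kidney, lung, uterus and brain were excised and inspected visually for morphology and color change.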

Data set [7] deals with 3-phosphoinositide-dependent protein kinase 1 (Homo sapiens) (UniProt O15530). As to the kind of experiment: Inhibition of human PDK1 at 1 uM using fluorescently labeled peptide substrate measured after 3 hrs by microfluidic mobility shift assay relative to control.
Chain of 3-phosphoinositide-dependent protein kinase 1 (Homo sapiens) (O15530 whole entry, looked up): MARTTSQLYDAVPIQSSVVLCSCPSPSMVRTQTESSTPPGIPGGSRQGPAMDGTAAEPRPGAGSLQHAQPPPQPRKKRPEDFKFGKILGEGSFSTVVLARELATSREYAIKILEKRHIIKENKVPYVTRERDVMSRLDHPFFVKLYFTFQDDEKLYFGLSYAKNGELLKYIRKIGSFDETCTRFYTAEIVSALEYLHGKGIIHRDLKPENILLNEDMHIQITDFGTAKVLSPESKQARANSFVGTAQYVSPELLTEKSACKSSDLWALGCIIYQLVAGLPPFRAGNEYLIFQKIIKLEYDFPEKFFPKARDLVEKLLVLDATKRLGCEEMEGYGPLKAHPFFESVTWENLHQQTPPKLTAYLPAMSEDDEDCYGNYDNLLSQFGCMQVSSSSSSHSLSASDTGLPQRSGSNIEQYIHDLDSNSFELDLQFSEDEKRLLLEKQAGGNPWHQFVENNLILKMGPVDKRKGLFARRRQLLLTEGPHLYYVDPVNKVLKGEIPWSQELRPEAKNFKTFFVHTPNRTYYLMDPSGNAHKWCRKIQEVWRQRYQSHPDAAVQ
In data set [8] the target is High affinity nerve growth factor receptor (Homo sapiens) (UniProt P04629). The data set is described as follows: Inhibition of human TRKA at 1 uM using fluorescently labeled peptide substrate measured after 3 hrs by microfluidic mobility shift assay relative to control. An outline of the steps: (§4)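 Single-concentration screen at 1 µM in duplicate, 1% final DMSO. Kinase (typically 1 nM), fluorescently labeled peptide substrate (typically 1 µM), ATP at Km and Mg²⁺ incubated about 3 h at 25 °C, then EDTA-quenched. Substrate and phosphorylated product separated by microfluidic electrophoresis and quantified by fluorescence.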
Chain of High affinity nerve growth factor receptor (Homo sapiens) (P04629 33-796 limits assumed): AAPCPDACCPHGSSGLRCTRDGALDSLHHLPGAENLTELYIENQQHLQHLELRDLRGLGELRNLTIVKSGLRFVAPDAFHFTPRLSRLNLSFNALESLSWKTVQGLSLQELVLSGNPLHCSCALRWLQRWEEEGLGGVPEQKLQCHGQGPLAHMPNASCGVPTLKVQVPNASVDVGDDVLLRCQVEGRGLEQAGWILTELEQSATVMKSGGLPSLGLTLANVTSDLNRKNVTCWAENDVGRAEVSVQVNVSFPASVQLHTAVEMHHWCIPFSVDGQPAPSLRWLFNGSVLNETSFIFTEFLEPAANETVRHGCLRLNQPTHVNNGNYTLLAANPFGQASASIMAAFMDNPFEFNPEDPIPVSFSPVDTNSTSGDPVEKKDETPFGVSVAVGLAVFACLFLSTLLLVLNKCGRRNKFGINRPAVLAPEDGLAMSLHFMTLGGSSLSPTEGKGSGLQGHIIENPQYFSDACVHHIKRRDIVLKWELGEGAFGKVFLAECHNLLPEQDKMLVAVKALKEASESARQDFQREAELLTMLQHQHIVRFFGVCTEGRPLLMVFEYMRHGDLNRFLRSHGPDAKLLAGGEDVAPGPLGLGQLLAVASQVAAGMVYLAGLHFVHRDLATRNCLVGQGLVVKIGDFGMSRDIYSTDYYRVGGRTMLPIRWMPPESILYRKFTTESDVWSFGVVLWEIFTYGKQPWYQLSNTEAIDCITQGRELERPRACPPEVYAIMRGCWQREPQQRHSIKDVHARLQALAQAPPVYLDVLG

Data set [9] concerns SK-OV-3. The data set is described as follows: Antitumor activity against human SK-OV-3 cells xenografted in CD1 nude mouse assessed as tumor growth inhibition at 2.5 mg/kg, po administered once daily for 27 days and measured on day 3. Type of data set: functional, organism-based. The note with it: time 27.0 day. An outline of the steps: as §2
(In xenograft studies the graft and the host belong to different species.)

Data set [10] concerns the target Voltage-gated inwardly rectifying potassium channel KCNH2 (Homo sapiens, UniProt Q12809). The data set is described as follows: Inhibition of human ERG by patch-clamp assay.
In data set [11] the target is Phosphatidylinositol 4,5-bisphosphate 3-kinase catalytic subunit beta isoform (Homo sapiens) (UniProt P42338). As to the kind of experiment: Inhibition of human PI3kbeta at 1 uM using fluorescently labeled peptide substrate measured after 3 hrs by microfluidic mobility shift assay relative to control. An outline of the steps: as §4
Chain of Phosphatidylinositol 4,5-bisphosphate 3-kinase catalytic subunit beta isoform (Homo sapiens) (P42338 whole entry, looked up, canonical isoform): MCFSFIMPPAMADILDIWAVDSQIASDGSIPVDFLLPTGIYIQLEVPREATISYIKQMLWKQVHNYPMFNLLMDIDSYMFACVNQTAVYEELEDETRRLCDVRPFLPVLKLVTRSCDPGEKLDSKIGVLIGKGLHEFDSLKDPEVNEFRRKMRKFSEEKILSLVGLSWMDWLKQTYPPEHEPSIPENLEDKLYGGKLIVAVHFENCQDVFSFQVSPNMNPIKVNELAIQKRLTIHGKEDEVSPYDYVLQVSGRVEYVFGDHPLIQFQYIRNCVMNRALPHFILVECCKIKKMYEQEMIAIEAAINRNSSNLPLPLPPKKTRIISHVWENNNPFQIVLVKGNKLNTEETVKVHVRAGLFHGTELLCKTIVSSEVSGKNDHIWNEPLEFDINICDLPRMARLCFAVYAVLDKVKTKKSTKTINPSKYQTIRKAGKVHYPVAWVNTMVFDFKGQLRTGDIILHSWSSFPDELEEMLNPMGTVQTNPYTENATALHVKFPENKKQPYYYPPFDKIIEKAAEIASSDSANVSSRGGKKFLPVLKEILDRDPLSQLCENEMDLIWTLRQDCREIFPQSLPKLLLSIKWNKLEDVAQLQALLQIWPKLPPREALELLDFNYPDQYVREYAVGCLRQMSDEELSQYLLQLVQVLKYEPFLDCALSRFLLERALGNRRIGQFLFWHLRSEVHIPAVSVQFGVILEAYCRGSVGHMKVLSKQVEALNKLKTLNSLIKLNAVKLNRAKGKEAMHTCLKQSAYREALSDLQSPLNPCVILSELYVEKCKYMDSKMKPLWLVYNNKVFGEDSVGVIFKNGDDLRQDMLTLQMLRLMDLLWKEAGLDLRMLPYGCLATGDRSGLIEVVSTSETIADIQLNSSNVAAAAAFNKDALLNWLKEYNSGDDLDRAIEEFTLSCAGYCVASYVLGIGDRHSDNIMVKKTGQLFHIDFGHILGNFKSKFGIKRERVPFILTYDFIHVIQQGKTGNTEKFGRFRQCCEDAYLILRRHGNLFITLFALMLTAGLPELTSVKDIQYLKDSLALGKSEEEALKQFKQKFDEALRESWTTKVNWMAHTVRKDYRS
Data set [12] is described as follows: Toxicity in Swiss mouse assessed as loss of appetite at 10 mg/kg, po administered twice daily via gavage for 5 days and measuring daily during compound dosing. Type of data set: organism-based. To be noted: in vivo, 120 h, time 5 day. An outline of the steps: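 Female Swiss mice (3 treated, 2 vehicle controls) received oral gavage twice daily for 5 days, with compound formulated in 0.5% CMC and Tween 80. Body weight, body temperature, body coat, feed intake, eyes, feces and general activity were observed daily.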

A short description of data set [13]: Toxicity in Swiss mouse assessed as discoloration of kidney at 30 mg/kg, po administered twice daily via gavage for 5 days and measured post last dose. The data set is classed as organism-based. To be noted: in vivo, 120 h, time 5 day. In short, it runs like this: as §3
A short description of data set [14]: Drug level in Swiss mouse lung at 30 mg/kg, po administered twice daily via gavage for 5 days and measured post last dose by LC-MS/MS analysis. The data set is classed as ADME, organism-based. The note with it: time 5 day, read-out: Drug uptake. An outline of the steps: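 Female Swiss mice (n=3) given 30 mg/kg in 0.5% CMC/Tween 80 by oral gavage twice daily for 5 days, with two vehicle controls. After sacrifice, liver, kidney, lung, uterus and brain were collected, homogenized in water and solvent-extracted. Drug concentration (ng/g) measured by LC-MS/MS.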

Data set [15] is described as follows: Toxicity in Swiss mouse assessed as discoloration of brain at 30 mg/kg, po administered twice daily via gavage for 5 days and measured post last dose. Type of data set: organism-based. The note with it: in vivo, 120 h, time 5 day. An outline of the steps: as §3
Data set [16] has as its target Dual specificity mitogen-activated protein kinase kinase 2 (Homo sapiens) (UniProt P36507). The data set is described as follows: Inhibition of human MEK2 at 1 uM using fluorescently labeled peptide substrate measured after 3 hrs by microfluidic mobility shift assay relative to control. In short, it runs like this: as §4
The target of data set [17] is RAC-beta serine/threonine-protein kinase (Homo sapiens) (UniProt P31751). As to the kind of experiment: Inhibition of human AKT2 at 1 uM using fluorescently labeled peptide substrate measured after 3 hrs by microfluidic mobility shift assay relative to control. In short, it runs like this:
as §4

A further data set concerns HCT-116. As to the kind of experiment: Antitumor activity against human HCT-116 cells xenografted in CD1 nude mouse assessed as tumor growth inhibition at 2.5 mg/kg, po administered once daily for 21 days and measured on day 3. The data set is classed as functional, organism-based. The note with it: time 21.0 day. An outline of the steps: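 Female CD1 nude mice bearing subcutaneous HCT116 xenografts, randomized at average tumor size 120–130 mm³, five per group. Dosed orally once daily at 2.5, 5, 10 or 20 mg/kg for 21 days alongside a vehicle control. Caliper measurement of tumor volume as (width² × length)/2, monitored every third day.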

For data set [18], the target named is Glycogen synthase kinase-3 beta (Homo sapiens) (UniProt P49841). As to the kind of experiment: Inhibition of human GSK3B at 1 uM using fluorescently labeled peptide substrate measured after 3 hrs by microfluidic mobility shift assay relative to control. In short, it runs like this: as §4
Chain of Glycogen synthase kinase-3 beta (Homo sapiens) (P49841 whole entry, looked up): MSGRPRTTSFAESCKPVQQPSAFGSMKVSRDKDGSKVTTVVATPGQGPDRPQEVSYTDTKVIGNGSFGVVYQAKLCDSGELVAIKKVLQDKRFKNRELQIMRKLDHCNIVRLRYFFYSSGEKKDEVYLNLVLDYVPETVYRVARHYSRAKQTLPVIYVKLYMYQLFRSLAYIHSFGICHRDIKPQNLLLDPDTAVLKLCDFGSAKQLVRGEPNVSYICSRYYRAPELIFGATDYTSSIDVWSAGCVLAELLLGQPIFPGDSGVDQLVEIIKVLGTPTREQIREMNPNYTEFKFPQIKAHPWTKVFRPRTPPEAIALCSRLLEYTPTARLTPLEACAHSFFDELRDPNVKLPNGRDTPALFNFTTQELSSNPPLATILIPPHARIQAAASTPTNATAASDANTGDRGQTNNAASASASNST
Data set [19] can be described thus: Elimination half life in Swiss mouse at 3 mg/kg, po via gavage by LC-MS/MS analysis. To be noted: in vivo, read-out: beta t1/2 (converted). Type of data set: ADME, organism-based. In short, it runs like this: as §1

Structures are written as SMILES. Active and inactive are the calls of the source. The calls are words filed in the database; no cut-off is given here.

Chain of Dual specificity mitogen-activated protein kinase kinase 2 (Homo sapiens) (P36507 whole entry): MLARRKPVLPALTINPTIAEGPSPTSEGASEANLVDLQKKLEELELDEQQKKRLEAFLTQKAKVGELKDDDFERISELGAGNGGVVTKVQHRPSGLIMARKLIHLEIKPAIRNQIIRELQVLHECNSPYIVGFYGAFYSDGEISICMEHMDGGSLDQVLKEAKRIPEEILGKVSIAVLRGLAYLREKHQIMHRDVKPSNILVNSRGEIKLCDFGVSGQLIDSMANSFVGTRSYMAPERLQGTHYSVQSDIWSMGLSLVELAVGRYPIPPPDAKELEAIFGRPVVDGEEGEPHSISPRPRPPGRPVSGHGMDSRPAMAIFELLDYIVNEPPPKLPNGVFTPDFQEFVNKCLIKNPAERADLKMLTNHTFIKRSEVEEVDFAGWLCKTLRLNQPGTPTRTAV
Chain of RAC-beta serine/threonine-protein kinase (Homo sapiens) (P31751 whole entry): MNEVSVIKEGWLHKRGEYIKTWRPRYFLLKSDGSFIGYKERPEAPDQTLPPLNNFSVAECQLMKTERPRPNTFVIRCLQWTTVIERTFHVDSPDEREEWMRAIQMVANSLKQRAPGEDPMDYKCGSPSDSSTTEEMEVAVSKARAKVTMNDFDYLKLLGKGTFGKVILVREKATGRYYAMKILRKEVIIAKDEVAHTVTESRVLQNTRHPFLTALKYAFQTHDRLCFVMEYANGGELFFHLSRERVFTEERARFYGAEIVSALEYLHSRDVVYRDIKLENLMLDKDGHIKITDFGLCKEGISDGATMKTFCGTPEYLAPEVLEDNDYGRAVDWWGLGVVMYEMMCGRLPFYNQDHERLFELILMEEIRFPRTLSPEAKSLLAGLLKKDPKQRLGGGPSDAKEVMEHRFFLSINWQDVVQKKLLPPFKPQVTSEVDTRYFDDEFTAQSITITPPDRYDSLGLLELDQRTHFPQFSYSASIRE

A word on the IC50: it is the midpoint of a concentration-inhibition curve. A low value points to greater potency in that assay. In general, Cmax refers to the peak of the concentration-time curve. For orientation: AUC means the area under the concentration-time curve, a measure of exposure. High values mean high exposure, low ones low exposure. One may read the Tmax as the time from dosing to the highest level. For orientation: inhibition means the relative decrease from the control value, in per cent. With `CN(C)C(=O)c1ccc(Oc2nc(-c3cnc(N)s3)nc(N3CCOCC3)n2)cc1`, the IC50 (against Cytochrome P450 2C19; in data set [10]) was above 10 µM throughout. For the same molecule, the Cmax in data set [1] turned out to be 12.6 µM. Moreover, the remaining at 2 h, 10 µM in data set [2] came out at 98%. Besides, in data set [3], the AUC amounted to 76.4 µM·h. For the same molecule, the Activity entry was “Dose-dependent effect” in the data set with SK-OV-3 [4]; “Non-Toxic” in data set [6]; “Non-Toxic” in data set [12]; “Non-Toxic” in [13]; “Non-Toxic” in data set [15]. Moreover, the Tmax in [5] came to 1.67 h. In addition, the inhibition is -1% in data set [7]; 3% in data set [8]; 42% in data set [11]; 1% in data set [16]; 0% in data set [17]; -1% in [18]. In addition, the TGI result in the data set on SK-OV-3 [9] and in the data set with HCT-116 was “Active” each time. Further, in data set [14], the concentration at 120 h was 50 ng/g. The half-life in [19] is 2.7 h.
